In test [1] the test system is SW-620. Nature of the test: Inhibition of cell growth of SW620 cell lines using cell-based assay. Format: functional. To be noted: Homo sapiens. The method, boiled down: (§1)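 Cells kept in RPMI-1640 with 5% fetal bovine serum and plated at 5.0 × 10^4/mL. Next day they were dosed at 0.5, 5, 50, 500 and 5000 ng/mL and cultured 2 days. Survival was read by sulforhodamine B. IC50 is the concentration inhibiting growth by 50%, taken from the five-point dose-response curve.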

Test [2] has as its system A-431. The test can be described thus: Inhibition of human epidermoid carcinoma xenograft (A431) tumor growth. In kind it is functional, cell-based. The method, boiled down:
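Female athymic nu/nu mice received 5 × 10^6 A431 cells sc in the flank. At 80–120 mg tumor mass they were randomized, 10 per group. Dosing was oral, once daily on days 1–10, 40 mg/kg in 0.2% Klucel, with a vehicle control. Tumor mass [(length × width²)/2] was measured every 7 days from day 8 to 29. Relative growth is versus day 0, compared by Student t-test of log values.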

Test [3] concerns the target Epidermal growth factor receptor (Homo sapiens, UniProt P00533). Nature of the test: Inhibition of epidermal growth factor receptor using enzyme assay.
Test [4] addresses Receptor tyrosine-protein kinase erbB-2 (Homo sapiens, UniProt P04626). Nature of the test: Inhibition of human epidermal growth factor receptor (HER-2) using enzyme assay. The procedure, abridged:
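His6-tagged HER-2 cytoplasmic domain was expressed in Sf-9 cells and purified on Ni-NTA (about 80% pure). Enzyme (12.5 ng/well) was preincubated with compound 10 min at room temperature in HEPES pH 7.4. Autophosphorylation ran 1 h with MnCl2/Na3VO4/DTT buffer plus 0.1 mM ATP–50 mM MgCl2 (as added). Europium anti-phosphotyrosine time-resolved fluorescence was read at 340/615 nm. IC50 came from eight concentrations, mean of duplicates.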

The test system of test [5] is SK-BR-3. The test can be described thus: Inhibition of cell growth of SKBr3 cell lines using cell-based assay. In kind it is functional. The settings on record: Homo sapiens. The method, boiled down:
as §1

Among the data in ChEMBL document CHEMBL1134561, “6-Substituted-4-(3-bromophenylamino)quinazolines as putative irreversible inhibitors of the epidermal growth factor receptor (EGFR) and human epidermal growth factor receptor (HER-2) tyrosine kinases with enhanced antitumor activity” (J Med Chem, 2001) are IC50 values, retold here.

The IC50 is the concentration that inhibits the measured activity by half. A lower IC50 goes with greater potency.

Chain of Receptor tyrosine-protein kinase erbB-2 (P04626 whole entry, the tested form may be a part): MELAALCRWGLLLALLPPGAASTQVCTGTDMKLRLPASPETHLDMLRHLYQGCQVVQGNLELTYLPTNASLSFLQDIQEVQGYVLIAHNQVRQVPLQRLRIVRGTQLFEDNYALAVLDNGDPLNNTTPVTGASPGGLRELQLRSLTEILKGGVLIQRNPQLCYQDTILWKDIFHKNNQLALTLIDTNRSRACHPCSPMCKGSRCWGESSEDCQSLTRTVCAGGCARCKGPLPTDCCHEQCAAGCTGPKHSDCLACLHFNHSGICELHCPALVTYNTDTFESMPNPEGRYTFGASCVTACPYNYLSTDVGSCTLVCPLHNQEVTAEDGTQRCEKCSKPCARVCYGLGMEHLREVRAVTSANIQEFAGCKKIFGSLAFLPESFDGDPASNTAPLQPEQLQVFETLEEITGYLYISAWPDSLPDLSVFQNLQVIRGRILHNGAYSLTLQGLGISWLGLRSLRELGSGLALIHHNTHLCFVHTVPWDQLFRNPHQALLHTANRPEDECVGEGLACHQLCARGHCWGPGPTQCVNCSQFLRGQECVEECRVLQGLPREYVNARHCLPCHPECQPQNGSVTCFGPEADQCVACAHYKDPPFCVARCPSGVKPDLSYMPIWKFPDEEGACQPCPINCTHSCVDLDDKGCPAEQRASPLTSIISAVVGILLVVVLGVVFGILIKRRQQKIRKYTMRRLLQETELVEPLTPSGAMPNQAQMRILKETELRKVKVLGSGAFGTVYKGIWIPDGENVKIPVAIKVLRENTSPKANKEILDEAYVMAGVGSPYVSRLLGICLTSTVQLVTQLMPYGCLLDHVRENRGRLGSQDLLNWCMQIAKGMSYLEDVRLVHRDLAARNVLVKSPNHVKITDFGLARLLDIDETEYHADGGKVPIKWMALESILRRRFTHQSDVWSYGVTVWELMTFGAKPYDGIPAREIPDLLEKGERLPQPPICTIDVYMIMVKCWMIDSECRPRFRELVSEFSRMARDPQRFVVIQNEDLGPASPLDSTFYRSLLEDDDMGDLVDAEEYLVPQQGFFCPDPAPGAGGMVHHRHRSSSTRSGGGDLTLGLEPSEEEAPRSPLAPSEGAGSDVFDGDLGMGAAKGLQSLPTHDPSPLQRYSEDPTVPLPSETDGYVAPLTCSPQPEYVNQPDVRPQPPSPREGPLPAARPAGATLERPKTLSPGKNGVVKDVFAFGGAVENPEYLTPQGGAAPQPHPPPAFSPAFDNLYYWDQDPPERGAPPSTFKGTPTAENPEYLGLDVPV
Chain of Epidermal growth factor receptor (P00533 whole entry): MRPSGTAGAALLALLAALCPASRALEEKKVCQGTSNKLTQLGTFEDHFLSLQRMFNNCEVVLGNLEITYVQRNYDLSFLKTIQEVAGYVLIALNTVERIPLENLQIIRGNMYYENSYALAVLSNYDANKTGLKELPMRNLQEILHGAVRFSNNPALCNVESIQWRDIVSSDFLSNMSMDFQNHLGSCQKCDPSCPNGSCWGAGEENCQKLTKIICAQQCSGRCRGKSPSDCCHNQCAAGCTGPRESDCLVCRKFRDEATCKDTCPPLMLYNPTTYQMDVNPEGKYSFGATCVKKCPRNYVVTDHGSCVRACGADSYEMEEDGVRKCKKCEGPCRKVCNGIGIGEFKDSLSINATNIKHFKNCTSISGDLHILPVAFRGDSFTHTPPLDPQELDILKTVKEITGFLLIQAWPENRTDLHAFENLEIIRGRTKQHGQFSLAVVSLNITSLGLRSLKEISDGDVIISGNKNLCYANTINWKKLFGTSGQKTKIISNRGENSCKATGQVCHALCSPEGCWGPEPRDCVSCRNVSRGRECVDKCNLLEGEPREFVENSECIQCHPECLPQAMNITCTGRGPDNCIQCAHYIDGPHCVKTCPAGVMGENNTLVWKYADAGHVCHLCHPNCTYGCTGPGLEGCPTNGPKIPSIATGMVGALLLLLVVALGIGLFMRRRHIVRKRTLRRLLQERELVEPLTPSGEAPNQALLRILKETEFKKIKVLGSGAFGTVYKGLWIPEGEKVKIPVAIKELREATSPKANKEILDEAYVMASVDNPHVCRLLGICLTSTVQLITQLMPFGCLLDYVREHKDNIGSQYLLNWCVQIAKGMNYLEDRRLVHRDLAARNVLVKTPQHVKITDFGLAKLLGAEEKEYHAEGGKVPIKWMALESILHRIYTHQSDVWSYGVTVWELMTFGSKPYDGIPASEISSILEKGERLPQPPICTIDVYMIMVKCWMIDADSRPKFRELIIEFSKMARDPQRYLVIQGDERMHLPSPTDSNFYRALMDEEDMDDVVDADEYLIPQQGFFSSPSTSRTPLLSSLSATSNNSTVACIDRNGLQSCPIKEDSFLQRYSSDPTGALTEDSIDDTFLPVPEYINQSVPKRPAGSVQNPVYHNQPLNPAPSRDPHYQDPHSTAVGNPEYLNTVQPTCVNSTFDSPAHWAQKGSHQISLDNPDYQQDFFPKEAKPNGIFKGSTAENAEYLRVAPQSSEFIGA

On to `O=C(/C=C/N1CCOCC1)Nc1ccc2ncnc(Nc3cccc(Br)c3)c2c1`, for which the IC50 in test [1] turned out to be 2020 nM; in test [2] it was 1080 nM; in test [3], 215 nM; in test [4] it was 4180 nM; in test [5], 1020 nM.
